Reference: ChEMBL document CHEMBL1158354, “Condensed 1,4-dihydropyridines with various esters and their calcium channel antagonist activities” (2009)
Activity calls are given as the source filed them. No cut-off for these calls is given here.

Tests used:
[1] = species: Oryctolagus cuniculus; assay: (§1) Antagonist activity at voltage dependent L-type calcium channel in New Zealand white rabbit sigmoid colon circular smooth muscle strip assessed as relaxation response; type: functional
How it was run: (§2)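 Strips held at 1 g basal tension and equilibrated 60 min in Ca2+-free KHS, with the solution changed every 15 min. Strips were then placed in Ca2+-free, 80 mM K+ solution and contracted by cumulative Ca2+ (2.5, 5, 10 mM). At the contraction plateau, compounds were added cumulatively (10^-8–10^-4 M). Emax and pD2 (−log EC50) were derived from concentration–relaxation curves, n = 6.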

[2] = species: Oryctolagus cuniculus; assay: (§3) Antagonist activity at voltage dependent L-type calcium channel in New Zealand white rabbit sigmoid colon circular smooth muscle strip assessed as relaxation response relative to papaverine; type: functional
[3] = as §1; type: functional, Oryctolagus cuniculus; how it was run: as §2
[4] = as §3; type: functional; settings: Oryctolagus cuniculus
[5] = species: Oryctolagus cuniculus; assay: (§4) Antagonist activity at voltage dependent L-type calcium channel in New Zealand white rabbit sigmoid colon circular smooth muscle strip assessed as induction of relaxation response in presence of Ca2+-activated potassium channel blocker tetraethylammonium; type: functional
[6] = as §4; type: functional, Oryctolagus cuniculus; design: scale not given: the % may be the effect or the level left

| SMILES | Activity [1] | pD2 [1] | Emax [2] | pD2 [3] | Emax [4] | Activity [5] | Activity [6] |
| --- | --- | --- | --- | --- | --- | --- | --- |
| CC1(C)CC(=O)C2=C(C1)NC1=C(C(=O)OC1)C2c1cc(C(F)(F)F)cc(Cl)c1F (stereo not drawn) | Dose-dependent effect | inactive | inactive |  |  |  |  |
| COC(=O)C1=C(C)NC2=C(C(=O)CC(C)(C)C2)C1c1cc(C(F)(F)F)cc(Cl)c1F (stereo not drawn) | Dose-dependent effect |  |  | 4.84 | 32.2% |  |  |
| CCOC(=O)C1=C(C)NC2=C(C(=O)C(C)(C)CC2)C1c1cc(C(F)(F)F)cc(Cl)c1F (stereo not drawn) | Dose-dependent effect |  |  | 5.06 | 23% |  |  |
| CC1=C(C(=O)OCc2ccccc2)C(c2cc(C(F)(F)F)cc(Cl)c2F)C2=C(CCC(C)(C)C2=O)N1 (stereo not drawn) | Dose-dependent effect | inactive | inactive |  |  |  |  |
| COCCOC(=O)C1=C(C)NC2=C(C(=O)C(C)(C)CC2)C1c1cc(C(F)(F)F)cc(Cl)c1F (stereo not drawn) | Dose-dependent effect |  |  | 4.89 | 43.7% |  |  |
| C=CCOC(=O)C1=C(C)NC2=C(C(=O)CC(C)(C)C2)C1c1cc(C(F)(F)F)cc(Cl)c1F (stereo not drawn) | Dose-dependent effect | inactive | inactive |  |  |  |  |
| CC1=C(C(=O)OCc2ccccc2)C(c2cc(C(F)(F)F)cc(Cl)c2F)C2=C(CC(C)(C)CC2=O)N1 (stereo not drawn) | Dose-dependent effect | inactive | inactive |  |  |  |  |
| COC(=O)C1=C(C)NC(C)=C(C(=O)OC)C1c1ccccc1[N+](=O)[O-] [NIFEDIPINE] | Dose-dependent effect |  |  | 6.92 | 94% |  |  |
| CC1(C)CCC2=C(C1=O)C(c1cc(C(F)(F)F)cc(Cl)c1F)C1=C(COC1=O)N2 (stereo not drawn) | Dose-dependent effect | inactive | inactive |  |  | inactive |  |
| CC1=C(C(=O)OCC(C)C)C(c2cc(C(F)(F)F)cc(Cl)c2F)C2=C(CC(C)(C)CC2=O)N1 (stereo not drawn) | Dose-dependent effect | inactive | inactive |  |  |  |  |
| CC1=C(C(=O)OC(C)(C)C)C(c2cc(C(F)(F)F)cc(Cl)c2F)C2=C(CCC(C)(C)C2=O)N1 (stereo not drawn) | Dose-dependent effect | inactive | inactive |  |  |  |  |
| CCOC(=O)C1=C(C)NC2=C(C(=O)CC(C)(C)C2)C1c1cc(C(F)(F)F)cc(Cl)c1F (stereo not drawn) | Dose-dependent effect |  |  | 4.74 | 22.8% |  |  |
| COCCOC(=O)C1=C(C)NC2=C(C(=O)CC(C)(C)C2)C1c1cc(C(F)(F)F)cc(Cl)c1F (stereo not drawn) | Dose-dependent effect |  |  | 5.11 | 45% |  |  |
| CC1=C(C(=O)OCC(C)C)C(c2cc(C(F)(F)F)cc(Cl)c2F)C2=C(CCC(C)(C)C2=O)N1 (stereo not drawn) | Dose-dependent effect | inactive | inactive |  |  |  |  |
| COC(=O)C1=C(C)NC2=C(C(=O)C(C)(C)CC2)C1c1cc(C(F)(F)F)cc(Cl)c1F (stereo not drawn) | Dose-dependent effect |  |  | 4.94 | 17.2% |  | 17.19% |
| CC1=C(C(=O)OC(C)(C)C)C(c2cc(C(F)(F)F)cc(Cl)c2F)C2=C(CC(C)(C)CC2=O)N1 (stereo not drawn) | Dose-dependent effect | inactive | inactive |  |  |  |  |
| C=CCOC(=O)C1=C(C)NC2=C(C(=O)C(C)(C)CC2)C1c1cc(C(F)(F)F)cc(Cl)c1F (stereo not drawn) | Dose-dependent effect | inactive | inactive |  |  |  |  |
